Data taken from ChEMBL document CHEMBL4834477, “Synthesis and biological evaluation of novel purinyl quinazolinone derivatives as PI3Kδ-specific inhibitors for the treatment of hematologic malignancies” (Bioorg Med Chem, 2021).

Organism: Homo sapiens
Assay: Selectivity ratio of IC50 for recombinant human full length His-tagged p110gamma expressed in baculovirus expression system to IC50 for recombinant human full length His-tagged p110delta/p85alpha expressed in baculovirus expression system
Settings: not given

Row | Structure (SMILES) | Ratio IC50
1 | C[C@H](Nc1ncnc2nc[nH]c12)c1nc2cccc(N)c2c(=O)n1-c1ccccc1 | 18.8
2 | CC(C)[C@H](Nc1ncnc2nc[nH]c12)c1nc2cccc(F)c2c(=O)n1-c1ccccc1 | 172
3 | C[C@H](Nc1ncnc2nc[nH]c12)c1nc2cccc(F)c2c(=O)n1-c1ccccc1 | 30.6
4 | O=c1c2c(Cl)cccc2nc([C@@H](Nc2ncnc3nc[nH]c23)C2CC2)n1-c1ccccc1 | 17.3
5 | O=c1c2c(Cl)cccc2nc([C@@H](Nc2ncnc3nc[nH]c23)C2CCC2)n1-c1ccccc1 | 37.5
6 | O=c1c2cc(F)ccc2nc([C@@H](Nc2ncnc3nc[nH]c23)C2CC2)n1-c1ccccc1 | 26.8
7 | O=c1c2c(F)cccc2nc([C@@H](Nc2ncnc3nc[nH]c23)C2CCC2)n1-c1ccccc1 | 75.6
8 | CCC[C@H](Nc1ncnc2nc[nH]c12)c1nc2cccc(C(F)(F)F)c2c(=O)n1-c1ccccc1 | 17.4
9 | CCC[C@H](Nc1ncnc2nc[nH]c12)c1nc2cccc(Cl)c2c(=O)n1-c1ccccc1 | 36.6

The next lines start with the values.

Row | Ratio IC50 | Structure (SMILES)
10 | 19 | CC[C@H](Nc1ncnc2nc[nH]c12)c1nc2cccc(N)c2c(=O)n1-c1ccccc1
11 | 66.8 | CCC[C@H](Nc1ncnc2nc[nH]c12)c1nc2cccc(F)c2c(=O)n1-c1ccccc1
12 | 23.1 | Nc1cccc2nc([C@@H](Nc3ncnc4nc[nH]c34)C3CC3)n(-c3ccccc3)c(=O)c12
13 | 125 | CC(C)[C@H](Nc1ncnc2nc[nH]c12)c1nc2cccc(Cl)c2c(=O)n1-c1ccccc1

Molecular target: PI3-kinase p110-alpha/p85-alpha (Homo sapiens, UniProt P42336)
Assay: Inhibition of recombinant human full length N-terminal His-tagged p110alpha/p85alpha expressed in baculovirus expression system measured after 60 mins in presence of ATP by ATP-competitive binding assay
Settings: not given
In short: (§1)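 SelectScreen ATP-competitive assay using 10-point titration with 1 μM top final compound concentration. Kinase, substrate and ATP mixed in 30 mM HEPES buffer and reacted 60 min. IC50 taken as the mean of three independent experiments.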

Sequence of PI3-kinase p110-alpha/p85-alpha (P27986 whole entry): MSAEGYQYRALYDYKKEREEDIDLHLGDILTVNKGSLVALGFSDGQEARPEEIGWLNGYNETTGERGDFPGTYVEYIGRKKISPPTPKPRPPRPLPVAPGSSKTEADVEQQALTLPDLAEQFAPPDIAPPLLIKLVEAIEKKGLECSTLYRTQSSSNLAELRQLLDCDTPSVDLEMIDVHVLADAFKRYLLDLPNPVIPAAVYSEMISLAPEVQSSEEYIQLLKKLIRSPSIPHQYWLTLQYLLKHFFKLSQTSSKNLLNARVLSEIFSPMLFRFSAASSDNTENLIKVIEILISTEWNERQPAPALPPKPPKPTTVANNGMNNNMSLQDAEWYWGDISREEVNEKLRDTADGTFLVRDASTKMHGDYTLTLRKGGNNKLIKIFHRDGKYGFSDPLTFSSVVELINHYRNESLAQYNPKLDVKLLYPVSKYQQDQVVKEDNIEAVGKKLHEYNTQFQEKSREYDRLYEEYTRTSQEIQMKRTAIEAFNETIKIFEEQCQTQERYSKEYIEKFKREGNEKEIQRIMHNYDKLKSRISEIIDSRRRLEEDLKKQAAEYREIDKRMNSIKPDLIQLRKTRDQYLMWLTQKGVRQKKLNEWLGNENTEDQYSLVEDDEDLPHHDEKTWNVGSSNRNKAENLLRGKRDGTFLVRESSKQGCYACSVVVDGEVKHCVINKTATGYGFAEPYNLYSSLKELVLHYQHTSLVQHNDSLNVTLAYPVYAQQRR
Sequence of PI3-kinase p110-alpha/p85-alpha (P42336 whole entry): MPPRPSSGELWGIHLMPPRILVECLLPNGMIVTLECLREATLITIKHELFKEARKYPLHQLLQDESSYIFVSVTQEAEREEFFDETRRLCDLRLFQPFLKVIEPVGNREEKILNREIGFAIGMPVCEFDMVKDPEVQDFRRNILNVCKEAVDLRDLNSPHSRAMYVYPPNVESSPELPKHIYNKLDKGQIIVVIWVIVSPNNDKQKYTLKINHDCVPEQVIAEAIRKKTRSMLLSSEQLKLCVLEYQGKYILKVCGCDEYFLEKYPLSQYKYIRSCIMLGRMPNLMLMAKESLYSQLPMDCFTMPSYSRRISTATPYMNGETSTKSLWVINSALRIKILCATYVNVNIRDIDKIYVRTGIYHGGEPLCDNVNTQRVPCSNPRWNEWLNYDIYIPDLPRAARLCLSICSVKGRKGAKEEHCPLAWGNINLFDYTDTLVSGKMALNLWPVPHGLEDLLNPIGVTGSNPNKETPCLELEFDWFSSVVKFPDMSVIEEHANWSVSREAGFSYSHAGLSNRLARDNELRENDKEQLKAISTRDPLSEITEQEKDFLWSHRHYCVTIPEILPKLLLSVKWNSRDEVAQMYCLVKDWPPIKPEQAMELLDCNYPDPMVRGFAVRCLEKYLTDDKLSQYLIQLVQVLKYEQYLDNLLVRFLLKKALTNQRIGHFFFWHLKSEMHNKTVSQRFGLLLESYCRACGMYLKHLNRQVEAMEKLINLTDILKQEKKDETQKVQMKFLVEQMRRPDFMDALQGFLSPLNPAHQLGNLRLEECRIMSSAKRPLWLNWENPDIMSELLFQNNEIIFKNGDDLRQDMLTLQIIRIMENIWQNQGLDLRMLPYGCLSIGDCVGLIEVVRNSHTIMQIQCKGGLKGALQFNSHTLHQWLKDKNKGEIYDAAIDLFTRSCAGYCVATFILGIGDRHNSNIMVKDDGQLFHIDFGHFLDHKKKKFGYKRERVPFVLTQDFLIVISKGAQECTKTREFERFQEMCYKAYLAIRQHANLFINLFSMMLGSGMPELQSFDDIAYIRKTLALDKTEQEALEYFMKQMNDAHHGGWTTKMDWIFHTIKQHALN

Row | Structure (SMILES) | IC50 [nM]
14 | C[C@H](Nc1ncnc2nc[nH]c12)c1nc2cccc(N)c2c(=O)n1-c1ccccc1 | 127
15 | CC(C)[C@H](Nc1ncnc2nc[nH]c12)c1nc2cccc(F)c2c(=O)n1-c1ccccc1 | 878
16 | C[C@H](Nc1ncnc2nc[nH]c12)c1nc2cccc(F)c2c(=O)n1-c1ccccc1 | 152
17 | O=c1c2c(Cl)cccc2nc([C@@H](Nc2ncnc3nc[nH]c23)C2CC2)n1-c1ccccc1 | 205
18 | O=c1c2c(Cl)cccc2nc([C@@H](Nc2ncnc3nc[nH]c23)C2CCC2)n1-c1ccccc1 | 490
19 | O=c1c2cc(F)ccc2nc([C@@H](Nc2ncnc3nc[nH]c23)C2CC2)n1-c1ccccc1 | 295
20 | O=c1c2c(F)cccc2nc([C@@H](Nc2ncnc3nc[nH]c23)C2CCC2)n1-c1ccccc1 | 879
21 | CCC[C@H](Nc1ncnc2nc[nH]c12)c1nc2cccc(C(F)(F)F)c2c(=O)n1-c1ccccc1 | 326
22 | CCC[C@H](Nc1ncnc2nc[nH]c12)c1nc2cccc(Cl)c2c(=O)n1-c1ccccc1 | 301

Further molecules by falling IC50, results first:

Row | IC50 [nM] | Structure (SMILES)
23 | 475 | CC[C@H](Nc1ncnc2nc[nH]c12)c1nc2cccc(N)c2c(=O)n1-c1ccccc1
24 | 385 | CCC[C@H](Nc1ncnc2nc[nH]c12)c1nc2cccc(F)c2c(=O)n1-c1ccccc1
25 | 369 | Nc1cccc2nc([C@@H](Nc3ncnc4nc[nH]c34)C3CC3)n(-c3ccccc3)c(=O)c12
26 | 356 | CC(C)[C@H](Nc1ncnc2nc[nH]c12)c1nc2cccc(Cl)c2c(=O)n1-c1ccccc1

Molecular target: Phosphatidylinositol 4,5-bisphosphate 3-kinase catalytic subunit gamma isoform (Homo sapiens, UniProt P48736)
Assay: Inhibition of recombinant human full length His-tagged p110gamma expressed in baculovirus expression system measured after 60 mins in presence of ATP by ATP-competitive binding assay
Settings: not given
In short: as §1

Sequence of Phosphatidylinositol 4,5-bisphosphate 3-kinase catalytic subunit gamma isoform (P48736 whole entry, canonical isoform): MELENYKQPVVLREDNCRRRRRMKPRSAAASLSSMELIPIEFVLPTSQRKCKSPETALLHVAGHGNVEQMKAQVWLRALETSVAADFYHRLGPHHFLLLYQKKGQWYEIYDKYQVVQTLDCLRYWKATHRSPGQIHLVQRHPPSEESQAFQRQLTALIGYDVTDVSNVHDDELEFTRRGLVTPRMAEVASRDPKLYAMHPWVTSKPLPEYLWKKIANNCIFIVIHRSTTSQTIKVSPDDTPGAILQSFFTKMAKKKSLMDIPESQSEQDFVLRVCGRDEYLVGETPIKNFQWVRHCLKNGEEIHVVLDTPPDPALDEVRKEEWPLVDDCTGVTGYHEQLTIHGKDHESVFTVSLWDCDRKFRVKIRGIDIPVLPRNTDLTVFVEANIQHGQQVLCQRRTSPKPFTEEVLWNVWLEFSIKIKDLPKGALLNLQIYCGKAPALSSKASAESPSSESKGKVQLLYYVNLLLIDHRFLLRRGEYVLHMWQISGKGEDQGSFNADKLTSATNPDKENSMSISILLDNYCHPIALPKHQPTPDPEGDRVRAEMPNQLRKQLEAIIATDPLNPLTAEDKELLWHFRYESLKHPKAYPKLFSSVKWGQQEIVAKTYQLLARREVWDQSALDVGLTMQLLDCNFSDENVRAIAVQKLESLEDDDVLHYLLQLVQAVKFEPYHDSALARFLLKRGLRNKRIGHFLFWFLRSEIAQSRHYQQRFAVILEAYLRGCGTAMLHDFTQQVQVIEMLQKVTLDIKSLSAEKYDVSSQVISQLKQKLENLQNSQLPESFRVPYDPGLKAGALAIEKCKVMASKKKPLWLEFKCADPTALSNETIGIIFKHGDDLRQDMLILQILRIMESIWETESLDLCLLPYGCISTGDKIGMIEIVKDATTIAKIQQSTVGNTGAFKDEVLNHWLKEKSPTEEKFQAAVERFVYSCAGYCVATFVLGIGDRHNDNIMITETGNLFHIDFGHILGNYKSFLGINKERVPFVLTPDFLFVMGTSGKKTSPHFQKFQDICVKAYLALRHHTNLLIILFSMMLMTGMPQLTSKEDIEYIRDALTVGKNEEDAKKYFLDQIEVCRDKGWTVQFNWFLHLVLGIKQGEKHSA

Row | Structure (SMILES) | IC50 [nM]
27 | C[C@H](Nc1ncnc2nc[nH]c12)c1nc2cccc(N)c2c(=O)n1-c1ccccc1 | 7.5
28 | CC(C)[C@H](Nc1ncnc2nc[nH]c12)c1nc2cccc(F)c2c(=O)n1-c1ccccc1 | 313
29 | C[C@H](Nc1ncnc2nc[nH]c12)c1nc2cccc(F)c2c(=O)n1-c1ccccc1 | 15.3
30 | O=c1c2c(Cl)cccc2nc([C@@H](Nc2ncnc3nc[nH]c23)C2CC2)n1-c1ccccc1 | 10.4
31 | O=c1c2c(Cl)cccc2nc([C@@H](Nc2ncnc3nc[nH]c23)C2CCC2)n1-c1ccccc1 | 63.8
32 | O=c1c2cc(F)ccc2nc([C@@H](Nc2ncnc3nc[nH]c23)C2CC2)n1-c1ccccc1 | 29.2
33 | O=c1c2c(F)cccc2nc([C@@H](Nc2ncnc3nc[nH]c23)C2CCC2)n1-c1ccccc1 | 155
34 | CCC[C@H](Nc1ncnc2nc[nH]c12)c1nc2cccc(C(F)(F)F)c2c(=O)n1-c1ccccc1 | 56.3
35 | CCC[C@H](Nc1ncnc2nc[nH]c12)c1nc2cccc(Cl)c2c(=O)n1-c1ccccc1 | 18.3

Results, then the molecule that gave them:

Row | IC50 [nM] | Structure (SMILES)
36 | 24.7 | CC[C@H](Nc1ncnc2nc[nH]c12)c1nc2cccc(N)c2c(=O)n1-c1ccccc1
37 | 72.2 | CCC[C@H](Nc1ncnc2nc[nH]c12)c1nc2cccc(F)c2c(=O)n1-c1ccccc1
38 | 24.7 | Nc1cccc2nc([C@@H](Nc3ncnc4nc[nH]c34)C3CC3)n(-c3ccccc3)c(=O)c12
39 | 62.5 | CC(C)[C@H](Nc1ncnc2nc[nH]c12)c1nc2cccc(Cl)c2c(=O)n1-c1ccccc1

Tested on: MOLT-4
Assay: Antiproliferative activity against human MOLT-4 cells assessed as cell viability at 20 uM by CellTiter-Glo luminescent cell viability assay (reference value: 100%)
Format: functional
Settings: read-out: Activity

Row | Structure (SMILES) | viability at 20 µM [%]
40 | C[C@H](Nc1ncnc2nc[nH]c12)c1nc2cccc(N)c2c(=O)n1-c1ccccc1 | 80.9
41 | CC(C)[C@H](Nc1ncnc2nc[nH]c12)c1nc2cccc(F)c2c(=O)n1-c1ccccc1 | 86.2
42 | CC(C)[C@H](Nc1ncnc2nc[nH]c12)c1nc2cccc(Cl)c2c(=O)n1-c1ccccc1 | 56.4
43 | Nc1cccc2nc([C@@H](Nc3ncnc4nc[nH]c34)C3CC3)n(-c3ccccc3)c(=O)c12 | 65.8
44 | C[C@H](Nc1ncnc2nc[nH]c12)c1nc2cccc(F)c2c(=O)n1-c1ccccc1 | 63.7
45 | CCC[C@H](Nc1ncnc2nc[nH]c12)c1nc2cccc(F)c2c(=O)n1-c1ccccc1 | 60.7
46 | O=c1c2c(Cl)cccc2nc([C@@H](Nc2ncnc3nc[nH]c23)C2CC2)n1-c1ccccc1 | 56.5
47 | O=c1c2c(Cl)cccc2nc([C@@H](Nc2ncnc3nc[nH]c23)C2CCC2)n1-c1ccccc1 | 54.7
48 | O=c1c2cc(F)ccc2nc([C@@H](Nc2ncnc3nc[nH]c23)C2CC2)n1-c1ccccc1 | 68.1
49 | O=c1c2c(F)cccc2nc([C@@H](Nc2ncnc3nc[nH]c23)C2CCC2)n1-c1ccccc1 | 76.5
50 | CC[C@H](Nc1ncnc2nc[nH]c12)c1nc2cccc(N)c2c(=O)n1-c1ccccc1 | 83.6
51 | CCC[C@H](Nc1ncnc2nc[nH]c12)c1nc2cccc(C(F)(F)F)c2c(=O)n1-c1ccccc1 | 52.2
52 | CCC[C@H](Nc1ncnc2nc[nH]c12)c1nc2cccc(Cl)c2c(=O)n1-c1ccccc1 | 24.7

Molecular target: Phosphatidylinositol 4,5-bisphosphate 3-kinase catalytic subunit beta isoform (Homo sapiens, UniProt P42338)
Assay: Inhibition of recombinant human full length His-tagged p110beta expressed in baculovirus expression system measured after 60 mins in presence of ATP by ATP-competitive binding assay
Settings: not given
In short: as §1

Sequence of Phosphatidylinositol 4,5-bisphosphate 3-kinase catalytic subunit beta isoform (P42338 whole entry, canonical isoform): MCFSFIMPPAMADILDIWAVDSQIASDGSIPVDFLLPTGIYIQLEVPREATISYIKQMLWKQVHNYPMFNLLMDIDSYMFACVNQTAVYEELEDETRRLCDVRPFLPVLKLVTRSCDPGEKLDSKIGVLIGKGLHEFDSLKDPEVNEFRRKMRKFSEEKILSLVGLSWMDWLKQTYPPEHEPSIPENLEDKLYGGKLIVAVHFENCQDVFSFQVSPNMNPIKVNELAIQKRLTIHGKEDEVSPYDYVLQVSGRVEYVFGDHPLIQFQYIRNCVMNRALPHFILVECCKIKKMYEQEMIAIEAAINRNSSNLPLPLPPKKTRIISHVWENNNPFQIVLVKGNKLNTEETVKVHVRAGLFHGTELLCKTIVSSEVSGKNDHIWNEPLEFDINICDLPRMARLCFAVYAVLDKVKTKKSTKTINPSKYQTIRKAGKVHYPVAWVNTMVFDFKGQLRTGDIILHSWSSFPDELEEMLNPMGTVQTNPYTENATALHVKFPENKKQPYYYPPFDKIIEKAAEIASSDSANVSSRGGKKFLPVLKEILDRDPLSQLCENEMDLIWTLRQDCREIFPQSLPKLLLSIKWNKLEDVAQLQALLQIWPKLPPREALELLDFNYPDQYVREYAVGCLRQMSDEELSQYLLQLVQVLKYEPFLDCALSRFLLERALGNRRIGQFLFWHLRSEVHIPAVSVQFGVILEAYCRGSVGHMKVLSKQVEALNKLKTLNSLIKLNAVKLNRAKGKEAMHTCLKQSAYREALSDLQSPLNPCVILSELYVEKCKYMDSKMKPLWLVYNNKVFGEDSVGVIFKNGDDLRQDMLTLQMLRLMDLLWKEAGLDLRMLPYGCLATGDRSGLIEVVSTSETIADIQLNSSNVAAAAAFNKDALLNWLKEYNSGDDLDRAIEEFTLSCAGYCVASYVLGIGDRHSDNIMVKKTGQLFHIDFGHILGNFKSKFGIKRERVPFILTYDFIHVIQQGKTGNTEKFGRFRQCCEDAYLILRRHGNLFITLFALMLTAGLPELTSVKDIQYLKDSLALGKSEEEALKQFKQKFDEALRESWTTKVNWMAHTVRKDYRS

Row | Structure (SMILES) | IC50 [nM]
53 | C[C@H](Nc1ncnc2nc[nH]c12)c1nc2cccc(N)c2c(=O)n1-c1ccccc1 | 250
54 | CC(C)[C@H](Nc1ncnc2nc[nH]c12)c1nc2cccc(F)c2c(=O)n1-c1ccccc1 | 1670
55 | C[C@H](Nc1ncnc2nc[nH]c12)c1nc2cccc(F)c2c(=O)n1-c1ccccc1 | 145
56 | O=c1c2c(Cl)cccc2nc([C@@H](Nc2ncnc3nc[nH]c23)C2CC2)n1-c1ccccc1 | 87.6
57 | O=c1c2c(Cl)cccc2nc([C@@H](Nc2ncnc3nc[nH]c23)C2CCC2)n1-c1ccccc1 | 470
58 | O=c1c2cc(F)ccc2nc([C@@H](Nc2ncnc3nc[nH]c23)C2CC2)n1-c1ccccc1 | 200
59 | O=c1c2c(F)cccc2nc([C@@H](Nc2ncnc3nc[nH]c23)C2CCC2)n1-c1ccccc1 | 854
60 | CCC[C@H](Nc1ncnc2nc[nH]c12)c1nc2cccc(C(F)(F)F)c2c(=O)n1-c1ccccc1 | > 1000
61 | CCC[C@H](Nc1ncnc2nc[nH]c12)c1nc2cccc(Cl)c2c(=O)n1-c1ccccc1 | 129

Other lines, results leading:

Row | IC50 [nM] | Structure (SMILES)
62 | 287 | CC[C@H](Nc1ncnc2nc[nH]c12)c1nc2cccc(N)c2c(=O)n1-c1ccccc1
63 | 440 | CCC[C@H](Nc1ncnc2nc[nH]c12)c1nc2cccc(F)c2c(=O)n1-c1ccccc1
64 | 562 | Nc1cccc2nc([C@@H](Nc3ncnc4nc[nH]c34)C3CC3)n(-c3ccccc3)c(=O)c12
65 | 1040 | CC(C)[C@H](Nc1ncnc2nc[nH]c12)c1nc2cccc(Cl)c2c(=O)n1-c1ccccc1

Molecular target: PI3-kinase p110-delta/p85-alpha (Homo sapiens, UniProt O00329)
Assay: Inhibition of recombinant human full length His-tagged p110delta/p85alpha expressed in baculovirus expression system measured after 60 mins in presence of ATP by ATP-competitive binding assay
Settings: not given
In short: as §1

Sequence of PI3-kinase p110-delta/p85-alpha (P27986 whole entry): as the sequence (P27986 whole entry) above
Sequence of PI3-kinase p110-delta/p85-alpha (O00329 whole entry): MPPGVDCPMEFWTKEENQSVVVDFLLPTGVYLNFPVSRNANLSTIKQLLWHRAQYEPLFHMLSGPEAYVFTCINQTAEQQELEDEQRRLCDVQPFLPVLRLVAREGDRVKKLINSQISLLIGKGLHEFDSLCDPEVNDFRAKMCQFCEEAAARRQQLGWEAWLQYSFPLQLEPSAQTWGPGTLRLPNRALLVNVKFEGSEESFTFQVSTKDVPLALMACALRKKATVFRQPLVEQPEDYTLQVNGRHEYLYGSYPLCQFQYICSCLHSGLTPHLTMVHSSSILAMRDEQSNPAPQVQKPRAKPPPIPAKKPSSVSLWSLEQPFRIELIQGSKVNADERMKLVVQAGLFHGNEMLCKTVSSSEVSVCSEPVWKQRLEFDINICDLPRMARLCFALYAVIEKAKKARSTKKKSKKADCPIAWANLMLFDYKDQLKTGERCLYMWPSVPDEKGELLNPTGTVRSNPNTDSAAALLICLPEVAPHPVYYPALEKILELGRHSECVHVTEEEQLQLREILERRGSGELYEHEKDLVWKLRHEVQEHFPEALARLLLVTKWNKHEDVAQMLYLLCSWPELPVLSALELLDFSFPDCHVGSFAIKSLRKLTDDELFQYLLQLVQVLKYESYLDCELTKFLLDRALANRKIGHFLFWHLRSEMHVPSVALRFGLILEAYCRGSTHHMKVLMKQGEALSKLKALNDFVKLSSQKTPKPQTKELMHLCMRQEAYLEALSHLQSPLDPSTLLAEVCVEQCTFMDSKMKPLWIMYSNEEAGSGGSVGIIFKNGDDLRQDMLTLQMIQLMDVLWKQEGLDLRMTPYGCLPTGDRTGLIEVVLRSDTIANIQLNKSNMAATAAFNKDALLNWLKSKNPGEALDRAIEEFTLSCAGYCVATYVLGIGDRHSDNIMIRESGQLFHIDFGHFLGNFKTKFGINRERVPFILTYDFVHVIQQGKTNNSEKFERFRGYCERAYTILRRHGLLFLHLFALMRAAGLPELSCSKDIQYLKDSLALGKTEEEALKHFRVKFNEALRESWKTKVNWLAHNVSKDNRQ

Row | Structure (SMILES) | IC50 [nM]
66 | C[C@H](Nc1ncnc2nc[nH]c12)c1nc2cccc(N)c2c(=O)n1-c1ccccc1 | 0.4
67 | CC(C)[C@H](Nc1ncnc2nc[nH]c12)c1nc2cccc(F)c2c(=O)n1-c1ccccc1 | 1.82
68 | C[C@H](Nc1ncnc2nc[nH]c12)c1nc2cccc(F)c2c(=O)n1-c1ccccc1 | 0.5
69 | O=c1c2c(Cl)cccc2nc([C@@H](Nc2ncnc3nc[nH]c23)C2CC2)n1-c1ccccc1 | 0.6
70 | O=c1c2c(Cl)cccc2nc([C@@H](Nc2ncnc3nc[nH]c23)C2CCC2)n1-c1ccccc1 | 1.7
71 | O=c1c2cc(F)ccc2nc([C@@H](Nc2ncnc3nc[nH]c23)C2CC2)n1-c1ccccc1 | 1.09
72 | O=c1c2c(F)cccc2nc([C@@H](Nc2ncnc3nc[nH]c23)C2CCC2)n1-c1ccccc1 | 2.05
73 | CCC[C@H](Nc1ncnc2nc[nH]c12)c1nc2cccc(C(F)(F)F)c2c(=O)n1-c1ccccc1 | 3.23
74 | CCC[C@H](Nc1ncnc2nc[nH]c12)c1nc2cccc(Cl)c2c(=O)n1-c1ccccc1 | 0.5

The next lines start with the values.

Row | IC50 [nM] | Structure (SMILES)
75 | 1.3 | CC[C@H](Nc1ncnc2nc[nH]c12)c1nc2cccc(N)c2c(=O)n1-c1ccccc1
76 | 1.08 | CCC[C@H](Nc1ncnc2nc[nH]c12)c1nc2cccc(F)c2c(=O)n1-c1ccccc1
77 | 1.07 | Nc1cccc2nc([C@@H](Nc3ncnc4nc[nH]c34)C3CC3)n(-c3ccccc3)c(=O)c12
78 | 0.5 | CC(C)[C@H](Nc1ncnc2nc[nH]c12)c1nc2cccc(Cl)c2c(=O)n1-c1ccccc1

Tested on: SU-DHL-5
Assay: Antiproliferative activity against human SU-DHL-5 cells assessed as cell viability at 10 uM by CellTiter-Glo luminescent cell viability assay (reference value: 100%)
Format: functional
Settings: read-out: Activity

Row | Structure (SMILES) | viability at 10 µM [%]
79 | C[C@H](Nc1ncnc2nc[nH]c12)c1nc2cccc(N)c2c(=O)n1-c1ccccc1 | 36.9
80 | CC(C)[C@H](Nc1ncnc2nc[nH]c12)c1nc2cccc(F)c2c(=O)n1-c1ccccc1 | 63.4
81 | CC(C)[C@H](Nc1ncnc2nc[nH]c12)c1nc2cccc(Cl)c2c(=O)n1-c1ccccc1 | 29.7
82 | Nc1cccc2nc([C@@H](Nc3ncnc4nc[nH]c34)C3CC3)n(-c3ccccc3)c(=O)c12 | 23.5
83 | C[C@H](Nc1ncnc2nc[nH]c12)c1nc2cccc(F)c2c(=O)n1-c1ccccc1 | 46.1
84 | CCC[C@H](Nc1ncnc2nc[nH]c12)c1nc2cccc(F)c2c(=O)n1-c1ccccc1 | 34.4
85 | O=c1c2c(Cl)cccc2nc([C@@H](Nc2ncnc3nc[nH]c23)C2CC2)n1-c1ccccc1 | 36.7
86 | O=c1c2c(Cl)cccc2nc([C@@H](Nc2ncnc3nc[nH]c23)C2CCC2)n1-c1ccccc1 | 52.8
87 | O=c1c2cc(F)ccc2nc([C@@H](Nc2ncnc3nc[nH]c23)C2CC2)n1-c1ccccc1 | 24.4
88 | O=c1c2c(F)cccc2nc([C@@H](Nc2ncnc3nc[nH]c23)C2CCC2)n1-c1ccccc1 | 43
89 | CC[C@H](Nc1ncnc2nc[nH]c12)c1nc2cccc(N)c2c(=O)n1-c1ccccc1 | 45.8
90 | CCC[C@H](Nc1ncnc2nc[nH]c12)c1nc2cccc(C(F)(F)F)c2c(=O)n1-c1ccccc1 | 36.4
91 | CCC[C@H](Nc1ncnc2nc[nH]c12)c1nc2cccc(Cl)c2c(=O)n1-c1ccccc1 | 29.3
